Twelve compounds from ChEMBL document CHEMBL3244138, “New antiarrhythmic agents. 3. Primary beta-amino anilides” (J Med Chem, 1979) can be followed below.

Calls of active or inactive are those of the source. The calls are words filed in the database; no cut-off is given here. Bounds are passed on as bounds.

The subject of data set [1] is Mus musculus. The data set can be described thus: Toxicity in mouse assessed as ataxia at 100 mg/kg, sc measured up to 20 mins. On the set-up: dose 100 mg/kg, route subcutaneous. The format is organism-based. The conditions noted are these: in vivo. Put shortly:
(§1)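 Preliminary screen: drug dissolved in 0.9% saline and given subcutaneously at 100 mg/kg to groups of 10 mice. Animals were watched for 20 min for ataxia, convulsions, loss of righting reflex or death. Each sign was recorded as the number of animals affected out of 10 tested.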

Data set [2] deals with Mus musculus. As to the kind of experiment: Toxicity in mouse assessed as mortality at 100 mg/kg, sc measured up to 20 mins. The format is organism-based. On the set-up: dose 100 mg/kg, route subcutaneous. To be noted: in vivo. Put shortly: as §1
The subject of data set [3] is Mus musculus. As to the kind of experiment: Toxicity in mouse assessed as loss of righting reflex at 100 mg/kg, sc measured up to 20 mins. It is filed as organism-based. To be noted: in vivo. The arrangement: dose 100 mg/kg, route subcutaneous. In short, it runs like this:
as §1

Data set [4] relates to Mus musculus. The data set can be described thus: Antiarrhythmic activity in mouse assessed as protection against chloroform-induced fibrillation at 100 mg/kg, sc. It is filed as functional, organism-based. The arrangement: dose 100 mg/kg. The conditions noted are these: Heart. Put shortly: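 Preliminary screen: single 100 mg/kg sc dose in 0.9% saline to 10 mice. After 20 min, each mouse was held in chloroform-saturated air until respiration ceased, and the thorax was opened at once. A mouse counted as protected if ventricular contractions were coordinated rather than fibrillating. Read-out is the number protected of 10.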

In data set [5] the test system is Mus musculus. The data set can be described thus: Toxicity in mouse assessed as loss of righting reflex at 200 mg/kg, sc measured up to 20 mins. The format is organism-based. On the set-up: dose 200 mg/kg, route subcutaneous. The conditions noted are these: in vivo. In short, it runs like this:
(§2)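 Mice (10 per dose) received drug sc in 0.9% saline and were watched for 20 min for ataxia, convulsions, loss of righting reflex and death, before chloroform exposure. Read-out is the number affected of 10 tested.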

The test system of data set [6] is Mus musculus. As to the kind of experiment: Toxicity in mouse assessed as convulsion at 100 mg/kg, sc measured up to 20 mins. The format is organism-based. The arrangement: dose 100 mg/kg, route subcutaneous. To be noted: in vivo. Put shortly:
as §1

For data set [7], the system named is Mus musculus. As to the kind of experiment: Toxicity in mouse assessed as ataxia at 200 mg/kg, sc measured up to 20 mins. The format is organism-based. On the set-up: dose 200 mg/kg, route subcutaneous. The conditions noted are these: in vivo. Put shortly: as §2
Data set [8] has as its system Canis familiaris. The data set can be described thus: Antiarrhythmic activity in left anterior descending coronary artery ligated myocardial infarction model of dog assessed as clearing value of ventricular rate at 0.5 mg/kg/min, iv. It is filed as functional, Canis lupus familiaris, Heart. In short, it runs like this: (§3)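 Dogs with myocardial infarction from two-step ligation of the left anterior descending coronary artery were studied the day after ligation and given a drug infusion. Control percent ventricular ectopic beats, ventricular rate (beats/min) and mean arterial pressure (mmHg) were taken before infusion. Clearing values and dose were taken at the time of lowest ectopic-beat incidence; results are means and SD of 3–14 experiments.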

Data set [9] concerns Canis familiaris. The data set can be described thus: Toxicity in iv dosed left anterior descending coronary artery ligated myocardial infarction model of dog assessed as dose required to cause toxic effect. The format is organism-based, Canis lupus familiaris. To be noted: in vivo.
The subject of data set [10] is Canis familiaris. As to the kind of experiment: Antiarrhythmic activity in iv dosed left anterior descending coronary artery ligated myocardial infarction model of dog assessed as dose required for reduction of ectopic beats to <= 5%. It is filed as functional, Canis lupus familiaris, Heart. In short, it runs like this: as §3
Data set [11] has as its system Mus musculus. The data set can be described thus: Antiarrhythmic activity in sc dosed mouse assessed as protection against chloroform-induced fibrillation. It is filed as functional. The conditions noted are these: Heart. Put shortly:
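Mice (10 per dose) got at least three sc doses in 0.9% saline, chosen for low to high protection. After 20 min, chloroform vapour was given until respiration stopped, then fibrillation versus coordinated ventricular contraction was scored visually.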

Data set [12] deals with Mus musculus. As to the kind of experiment: Ratio of lidocaine ED50 to compound ED50 for antiarrhythmic activity sc dosed mouse assessed as protection against chloroform-induced fibrillation. The format is functional, Heart.
For data set [13], the system named is Canis familiaris. The data set can be described thus: Antiarrhythmic activity in left anterior descending coronary artery ligated myocardial infarction model of dog assessed as clearing value of ventricular ectopic beats at 0.5 mg/kg/min, iv. The format is functional, Canis lupus familiaris, Heart. In short, it runs like this: as §3
The test system of data set [14] is Canis familiaris. The data set can be described thus: Antiarrhythmic activity in left anterior descending coronary artery ligated myocardial infarction model of dog assessed as mean arterial blood pressure at 0.5 mg/kg/min, iv. The format is functional, Canis lupus familiaris. Put shortly:
as §3

For data set [15], the system named is Canis familiaris. The data set can be described thus: Toxicity in iv dosed left anterior descending coronary artery ligated myocardial infarction model of dog assessed as dose required to cause death. It is filed as organism-based, Canis lupus familiaris. To be noted: in vivo. Put shortly: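 Baseline ectopic beats, ventricular rate and mean arterial pressure were recorded before drug infusion. Infusion was stopped at a toxic level, and the cumulative dose in mmol/kg causing death was recorded.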

A short description of data set [16]: Oral bioavailability in dog. It is filed as ADME, organism-based, Canis lupus familiaris. The conditions noted are these: in vivo.
Data set [17] concerns Canis familiaris. As to the kind of experiment: Toxicity in left anterior descending coronary artery ligated myocardial infarction model of dog at […], iv. It is filed as organism-based, Canis lupus familiaris. To be noted: in vivo.
The subject of data set [18] is Canis familiaris. The data set can be described thus: Toxicity in iv dosed left anterior descending coronary artery ligated myocardial infarction model of dog at 0.20 mmol/kg, iv. It is filed as organism-based, Canis lupus familiaris. The conditions noted are these: in vivo.
The test system of data set [19] is Canis familiaris. As to the kind of experiment: Toxicity in iv dosed left anterior descending coronary artery ligated myocardial infarction model of dog at 0.25 mmol/kg, iv. It is filed as organism-based, Canis lupus familiaris. To be noted: in vivo.
Data set [20] relates to Canis familiaris. The data set can be described thus: Cardiovascular toxicity in iv dosed left anterior descending coronary artery ligated myocardial infarction model of dog. The format is organism-based, Canis lupus familiaris. The conditions noted are these: in vivo.
Data set [21] concerns Canis familiaris. The data set can be described thus: Toxicity in iv dosed left anterior descending coronary artery ligated myocardial infarction model of dog assessed as dose required to cause convulsion. To be noted: in vivo. It is filed as organism-based, Canis lupus familiaris.

Consider `Cc1cccc(C)c1N(C)C(=O)CC(C)N.O.O=C(O)C(O)C(O)C(=O)O` (centres undefined), for which the Activity entry with Mus musculus [1] is on record as “Toxic”; in the data set on Mus musculus [2], “Non-toxic”; in the data set on Mus musculus [3], “Non-toxic”.
For the compound `Cc1cccc(C)c1N(C)C(=O)CCN.Cl.O`, the Activity result in the data set with Mus musculus [1] is on record as “Non-toxic”; in the data set on Mus musculus [2], “Non-toxic”; in the data set with Mus musculus [3], “Non-toxic”; in the data set on Mus musculus [5], “Non-toxic”; in the data set with Mus musculus [6], “Non-toxic”; in the data set with Mus musculus [7], “Toxic”. Also, the outcome in the data set with Mus musculus [4] was inactive.
In the case of `CCN(CC)CC(=O)Nc1c(C)cccc1C` [LIDOCAINE], the Activity result was “Toxic” with Mus musculus [1]; 133 bpm with Canis familiaris [8]; 0.27 mmol/kg in the data set with Canis familiaris [9]; 0.21 mmol/kg with Canis familiaris [10]; “Non-toxic” in the data set with Mus musculus [2]; “Toxic” with Mus musculus [3]. Moreover, the Activity result was “Toxic” in the data set on Mus musculus [6], 4% in the data set on Canis familiaris [13] and 101 mmHg in the data set on Canis familiaris [14]. In the data set with Mus musculus [4], the result was Active. In the data set with Mus musculus [11], the ED50 (usually the dose that gives a 50% effect, or the effect in half of the subjects) worked out at 260 µmol/kg. In addition, the “Ratio ED50” value in the data set on Mus musculus [12] was found to be 1.
For `CCc1cccc(C)c1NC(=O)CC(C)N.Cl` (centres undefined), the Activity entry in the data set with Mus musculus [1], with Mus musculus [2], in the data set with Mus musculus [3] and in the data set with Mus musculus [6] was “Non-toxic” each time. Further, in the data set with Mus musculus [11], the ED50 came to 540 µmol/kg. In the data set on Mus musculus [12], the “Ratio ED50” value stood at 0.5.
Take `Cc1cccc(C)c1NC(=O)C(C)N` (centres undefined) [TOCAINIDE]: the Activity in the data set with Canis familiaris [8] is 148 bpm; with Canis familiaris [9], 0.3 mmol/kg; in the data set with Canis familiaris [10], 0.32 mmol/kg; in the data set with Mus musculus [2], “Non-toxic”; in the data set on Mus musculus [3] it was “Non-toxic”; in the data set on Mus musculus [6], “Non-toxic”. The values for the Activity in the data set on Canis familiaris [13] and with Canis familiaris [14] were 2% and 108 mmHg, respectively. Further, in the data set on Mus musculus [11], the ED50 was determined as 1300 µmol/kg. For the same compound, the “Ratio ED50” value with Mus musculus [12] is 0.2.
Consider `Cc1cccc(C)c1NC(=O)CC(C)(C)N.Cl`, for which the Activity entry was “Non-toxic” in the data set on Mus musculus [1]; 138 bpm with Canis familiaris [8]; 0.04 mmol/kg in the data set on Canis familiaris [10]; 0.17 mmol/kg in the data set on Canis familiaris [15]; “Non-toxic” in the data set with Mus musculus [2]; “Non-toxic” in the data set on Mus musculus [3]. Besides, the Activity result is given as “Non-toxic” in the data set on Mus musculus [6], 39% in the data set with Canis familiaris [13] and 95 mmHg in the data set with Canis familiaris [14]. The ED50 in the data set with Mus musculus [11] is 250 µmol/kg. Moreover, in the data set on Mus musculus [12], the “Ratio ED50” value was 1.
In the case of `Cc1cccc(C)c1NC(=O)CC(C)N.Cl` (centres undefined), the Activity result is “Non-toxic” in the data set on Mus musculus [1]; 148 bpm in the data set on Canis familiaris [8]; 0.33 mmol/kg in the data set on Canis familiaris [9]; 0.1 mmol/kg in the data set with Canis familiaris [10]; “Non-toxic” in the data set on Mus musculus [2]; “Non-toxic” with Mus musculus [3]. In addition, the Activity result in the data set on Mus musculus [6] was “Non-toxic”; in the data set on Canis familiaris [13] it was 0%; in the data set on Canis familiaris [14], 97 mmHg. Also, in data set [16], the bioavailability (commonly dose-corrected exposure relative to a reference, in per cent) was > 90%. The ED50 in the data set on Mus musculus [11] came out at 460 µmol/kg. The “Ratio ED50” value in the data set with Mus musculus [12] is listed as 0.6.
Take `CCN(C(=O)CC(C)N)c1c(C)cccc1C.O.O=C(O)C(O)C(O)C(=O)O` (centres undefined): the Activity result in the data set with Mus musculus [1] and with Mus musculus [6] was “Toxic” in each case.
As to `CCC(N)CC(=O)Nc1c(C)cccc1C.Cl` (centres undefined), the Activity entry with Mus musculus [1], in the data set on Mus musculus [2], with Mus musculus [3] and in the data set with Mus musculus [6] was “Non-toxic” throughout. Moreover, the ED50 with Mus musculus [11] turned out to be 380 µmol/kg. Further, the “Ratio ED50” value in the data set with Mus musculus [12] was determined as 0.7.
As to `Cc1cccc(C)c1NC(=O)CCN.Cl`, the Activity entry in the data set with Mus musculus [1] was “Non-toxic”; in the data set with Canis familiaris [8] it was 120 bpm; in the data set on Canis familiaris [10], 0.23 mmol/kg; in the data set with Mus musculus [2], “Non-toxic”; with Mus musculus [3], “Non-toxic”; with Canis familiaris [17] it was “Non-toxic”. For the same compound, the Activity entry with Mus musculus [6] was “Non-toxic”; in the data set on Canis familiaris [13] it was 5%; in the data set on Canis familiaris [14], 85 mmHg. Besides, the ED50 with Mus musculus [11] stood at 560 µmol/kg. Further, the “Ratio ED50” value in the data set on Mus musculus [12] was 0.5.
On to `CCc1cccc(C)c1NC(=O)CCN.Cl`, for which the Activity entry in the data set with Mus musculus [1], in the data set with Mus musculus [2], in the data set with Mus musculus [3] and in the data set on Mus musculus [6] was “Non-toxic” each time. For the same compound, the ED50 in the data set with Mus musculus [11] was found to be 1990 µmol/kg. Further, the “Ratio ED50” value in the data set on Mus musculus [12] came out at 0.1.
In the case of `CCN(CC)CCC(=O)Nc1c(C)cccc1C`, the Activity result was “Toxic” in the data set on Mus musculus [1]; 132 bpm with Canis familiaris [8]; “Toxic” in the data set with Canis familiaris [18]; 0.01 mmol/kg with Canis familiaris [10]; “Non-toxic” in the data set with Mus musculus [2]; “Non-toxic” with Mus musculus [3]. Further, the Activity result in the data set on Canis familiaris [19] was “Toxic”; in the data set on Canis familiaris [20], “Toxic”; in the data set with Canis familiaris [21] it was 0.04 mmol/kg; in the data set with Canis familiaris [13] it was 15%; with Canis familiaris [14] it was 115 mmHg. In addition, the ED50 in the data set with Mus musculus [11] was 280 µmol/kg. Further, the “Ratio ED50” value with Mus musculus [12] was 0.9.
